Assay results of several laboratories.
AKR1B1: Aldo-keto reductase family 1 member B1 (AKR1B1, Homo sapiens, UniProt P15121)
LATS2: Serine/threonine-protein kinase LATS2 (LATS2, Homo sapiens, UniProt Q9NRM7)

Structure (SMILES) | target | read-out | mode | technique | IC50 [µM]
COc1cc(/C=N/NC(=S)N/N=C/c2ccc(N(C)C)cc2)ccc1Oc1ccnc2cc(Cl)ccc12 | AKR1B1 | enzyme activity | inhibitor | absorbance | 10.4
COc1c(Cl)cccc1Nc1c(-c2ccncc2OC[C@@H]2COCCO2)[nH]c2c1C(=O)NCC2 | Tyrosine-protein kinase Lck, phosphorylated (LCK, Homo sapiens, UniProt P06239) | enzyme activity | inhibitor | TR-FRET | 1.13
COc1cc(/C=N/NC(=S)N/N=C/c2ccc(F)cc2)ccc1Oc1ccnc2cc(Cl)ccc12 | AKR1B1 | enzyme activity | inhibitor | absorbance | 19.5
O=C(Nc1c[nH]nc1-c1nc2cc(CN3CCOCC3)ccc2[nH]1)NC1CC1 | LATS2 | enzyme activity | inhibitor | radiometric | 0.114
COc1cc(/C=N/NC(=S)NN=Cc2ccncc2)ccc1Oc1ccnc2cc(Cl)ccc12 | AKR1B1 | enzyme activity | inhibitor | absorbance | 9.92
Cc1cc(-c2ccnc3[nH]cc(F)c23)cc(F)c1[C@@]1(O)[C@H](C)CN(C2CCS(=O)(=O)CC2)C[C@@H]1C | LATS2 | target engagement in cells |  | BRET | 0.036
COc1cc(/C=N/NC(=S)N/N=C/c2ccc(Cl)cc2)ccc1Oc1ccnc2cc(Cl)ccc12 | AKR1B1 | enzyme activity | inhibitor | absorbance | 14.9
Cc1cc(-c2ccnc3[nH]cc(F)c23)cc(F)c1[C@@]1(O)[C@H](C)CN(C(=O)CN)C[C@@H]1C | LATS2 | target engagement in cells |  | BRET | 0.0051
CC(C)C[C@H](NP(=O)(O)O[C@@H]1O[C@@H](C)[C@H](O)[C@@H](O)[C@H]1O)C(=O)N[C@@H](Cc1c[nH]c2ccccc12)C(=O)O | Neprilysin (MME, Homo sapiens, UniProt P08473) | enzyme activity | inhibitor |  | 0.575
Nc1cnccc1Nc1ccc(Cl)c(Cl)c1 | Endonuclease 8-like 1 (NEIL1, Homo sapiens, UniProt Q96FI4) | enzyme activity | inhibitor |  | > 100
COc1cc(CN(CCN)C(=O)c2cccs2)ccc1OCc1ccccc1 | Transient receptor potential cation channel subfamily M member 8 (TRPM8, Homo sapiens, UniProt Q7Z2W7) | ion current | inhibitor | patch clamp | 0.012
OC1(c2ccc(-c3ccnc4[nH]cc(F)c34)cc2)CCCNCC1 (stereo not drawn) | LATS2 | enzyme activity | inhibitor | radiometric | 0.012
C=CC(=O)N1CCN(c2nc(=O)n(-c3c(C)ccnc3C(C)C)c3nc(-c4c(O)cccc4F)c(F)cc23)[C@@H](C)C1 | GTPase HRas (HRAS, Homo sapiens, UniProt P01112, C181S/C184S/C186S/G12C) | enzyme activity | inhibitor |  | 0.0871
COc1cc(/C=N/NC(=S)NN=Cc2scnc2C)ccc1Oc1ccnc2cc(Cl)ccc12 | AKR1B1 | enzyme activity | inhibitor | absorbance | 17.8
OC1(c2ccc(-c3ccnc4[nH]cc(F)c34)cc2)CCCNC1 (stereo not drawn) | LATS2 | enzyme activity | inhibitor | radiometric | 0.01
